In ChEMBL document CHEMBL3352137, “Modification on ursodeoxycholic acid (UDCA) scaffold. discovery of bile acid derivatives as selective agonists of cell-surface G-protein coupled bile acid receptor 1 (GP-BAR1)” (J Med Chem, 2014):
Calls of active or inactive are those of the source. The calls are words filed in the database; no cut-off is given here.

Experiments:
Mus musculus [1] = experiment: Effect on plasma bile acid level in CD1 mouse model of ANIT-induced cholestasis at 64 mg/kg, po; format: functional, organism-based; parameters: dose 64 mg/kg
Mus musculus [2] = experiment: Effect on body weight loss in CD1 mouse model of ANIT-induced cholestasis at 64 mg/kg, po; format: functional, organism-based; parameters: dose 64 mg/kg
Mus musculus [3] = experiment: Induction of FXR-mediated BSEP mRNA expression in CD1 mouse liver at 64 mg/kg, po measured 24 hrs post dose by real-time PCR method; format: functional, organism-based; parameters: dose 64 mg/kg
How it was run: (§1)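 Male CD1 mice (n = 3, 4) received a single oral dose of 64 mg/kg. Liver and ileum were collected at 6 or 24 h (3, 6 and 24 h also stated). Target mRNA was measured by SYBR real-time PCR (0.2 μM primers, 10 ng template, 40 cycles of 95 °C 20 s / 60 °C 30 s), with all reactions in triplicate. Comparison was versus control mice.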

Mus musculus [4] = experiment: Induction of FXR-mediated OST mRNA expression in CD1 mouse liver at 64 mg/kg, po measured 24 hrs post dose by real-time PCR method; format: functional, organism-based; parameters: dose 64 mg/kg; how it was run: as §1
Mus musculus [5] = experiment: Increase in plasma bile acid level in CD1 mouse model of ANIT-induced cholestasis at 16 mg/kg, po
Mus musculus [6] = experiment: Induction of GPBAR1-mediated pro-glucagon-1 mRNA expression in CD1 mouse intestine at 64 mg/kg, po measured 6 hrs post dose by real-time PCR method; format: functional; how it was run: as §1
Mus musculus [7] = experiment: Increase in plasma tauro-cholic acid level in CD1 mouse model of ANIT-induced cholestasis at 16 mg/kg, po
Mus musculus [8] = experiment: Induction of FXR-mediated BSEP mRNA expression in CD1 mouse liver at 64 mg/kg, po measured 3 to 24 hrs post dose by real-time PCR method; format: functional, organism-based; parameters: dose 64 mg/kg; how it was run: as §1
Mus musculus [9] = experiment: Increase in plasma tauro-muricholic acid level in CD1 mouse model of ANIT-induced cholestasis at 16 mg/kg, po
Mus musculus [10] = experiment: Induction of FXR-mediated OST mRNA expression in CD1 mouse liver at 64 mg/kg, po measured 3 to 24 hrs post dose by real-time PCR method; format: functional, organism-based; parameters: dose 64 mg/kg; how it was run: as §1
[11] = molecular target: T1, G-protein coupled bile acid receptor 1 (Homo sapiens, UniProt Q8TDU6); experiment: (§2) Agonist activity at human GPBAR1 expressed in HEK293T cells assessed as stimulation of cAMP response element-mediated receptor transactivation by luciferase reporter gene assay; format: functional, cell-based, HEK-293T
T1 sequence (Q8TDU6 whole entry): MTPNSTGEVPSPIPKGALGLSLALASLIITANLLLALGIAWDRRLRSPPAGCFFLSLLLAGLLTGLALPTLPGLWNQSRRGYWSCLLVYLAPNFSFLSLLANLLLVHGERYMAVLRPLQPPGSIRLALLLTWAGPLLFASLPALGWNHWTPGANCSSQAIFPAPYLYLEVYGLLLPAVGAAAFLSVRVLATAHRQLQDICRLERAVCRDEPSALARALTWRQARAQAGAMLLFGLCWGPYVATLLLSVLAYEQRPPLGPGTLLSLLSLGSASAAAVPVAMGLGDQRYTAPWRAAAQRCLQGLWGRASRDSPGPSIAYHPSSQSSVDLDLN
How it was run: (§3)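 HEK-293T cells were cotransfected with a CRE-driven luc2P reporter (pGL4.29), pCMVSPORT6-human GP-BAR1 and a Renilla vector. 24 h after transfection they were stimulated for 18 h (10 μM single point; 0.1, 1 and 10 μM for EC50). Lysates were read for luciferase as a measure of intracellular cAMP rise, with TLCA 10 μM as reference. Data are mean ± standard error of at least three determinations in duplicate.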

[12] = molecular target: T2, G-protein coupled bile acid receptor 1 (Homo sapiens) (UniProt Q8TDU6); experiment: as §2; format: functional, cell-based; settings: HEK-293T; how it was run: as §3
T2 sequence (whole entry): T1 sequence (Q8TDU6 whole entry)

[13] = molecular target: T3, Bile acid receptor (Homo sapiens) (UniProt Q96RI1); experiment: Agonist activity at FXR (unknown origin) expressed in human HepG2 cells assessed as stimulation of FXR response element IR1-mediated receptor transactivation at 50 uM in presence of CDCA by luciferase reporter gene assay; format: cell-based
T3 sequence (whole entry): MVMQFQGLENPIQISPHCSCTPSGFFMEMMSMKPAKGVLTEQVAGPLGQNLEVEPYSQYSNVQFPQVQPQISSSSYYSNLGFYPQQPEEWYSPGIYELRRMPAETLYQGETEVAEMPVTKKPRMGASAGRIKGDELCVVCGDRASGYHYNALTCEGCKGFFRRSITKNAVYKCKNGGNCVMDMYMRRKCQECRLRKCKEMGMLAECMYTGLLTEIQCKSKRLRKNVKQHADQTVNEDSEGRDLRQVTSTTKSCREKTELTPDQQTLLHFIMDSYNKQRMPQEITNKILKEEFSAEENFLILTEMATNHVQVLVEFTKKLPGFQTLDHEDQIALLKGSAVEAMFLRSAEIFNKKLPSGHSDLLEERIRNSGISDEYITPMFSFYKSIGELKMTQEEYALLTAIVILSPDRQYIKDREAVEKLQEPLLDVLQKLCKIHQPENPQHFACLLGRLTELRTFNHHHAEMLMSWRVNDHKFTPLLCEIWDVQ
How it was run: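 HepG2 cells were cotransfected with pSG5-FXR, pSG5-RXR, the IR1-containing p(hsp27)-TK-LUC reporter and a Renilla vector (pGL4.70). 24 h after transfection they were stimulated for 18 h with 10 μM CDCA plus 50 μM compound. Lysates were read for luciferase. Data are the RLU/RRU ratio, mean ± standard error, compared with CDCA and untreated cells.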

HEK-293T = experiment: Toxicity against HEK293T cells at 50 uM; format: cell-based; settings: human

`C[C@H](CCC(=O)O)[C@H]1CC[C@H]2[C@@H]3[C@@H](O)C[C@@H]4C[C@H](O)CC[C@]4(C)[C@H]3CC[C@]12C` was tested, and the Activity (Mus musculus [1]) was “inactive”, the Activity (Mus musculus [2]) was “inactive” and the Activity (Mus musculus [3]) was “Active”. The Activity (Mus musculus [4]) was “Active”.
In the case of `C[C@H](CCCCC(=O)O)[C@H]1CC[C@H]2[C@@H]3[C@@H](O)C[C@@H]4C[C@H](O)CC[C@]4(C)[C@H]3CC[C@]12C`, the Activity (Mus musculus [5]) is reported as “Active”, the “fold change (FC)” value (Mus musculus [6]) is reported as 2 and the Activity (Mus musculus [7]) is reported as “Active”. The Activity (Mus musculus [8]) was “inactive”, the Activity (Mus musculus [9]) was “Active” and the Activity (Mus musculus [10]) was “inactive”. The EC50 [11] was 17.2 µM and the Activity [12] was “Dose-dependent effect”.
For `C[C@H](CCO)[C@H]1CC[C@H]2[C@@H]3[C@@H](O)C[C@@H]4C[C@H](O)CC[C@]4(C)[C@H]3CC[C@]12C`, the EC50 [11] was 24.4 µM and the Activity [12] was “Dose-dependent effect”.
For `C[C@H](CCCCC(=O)O)[C@H]1CC[C@H]2[C@@H]3[C@H](O)C[C@@H]4C[C@H](O)CC[C@]4(C)[C@H]3CC[C@]12C`, the Activity [13] was “Active” and the Activity (HEK-293T) was “Toxic”.
